This is an account of results in ChEMBL document CHEMBL1149648, “Norcantharimides, synthesis and anticancer activity: Synthesis of new norcantharidin analogues and their anticancer evaluation” (2007).

Format in all cases: functional
Assay [1] relates to HT-29. Description: Cytotoxicity against human HT29 cells after 72 hrs by MTT assay. To be noted: HT-29, 72 h. In short, it runs like this:
(§1)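 Cells were grown in DMEM with 10% FBS, bicarbonate, penicillin/streptomycin and 4 mM glutamine at 37 °C under 5% CO2. Log-phase cells were plated in duplicate at 2500–4000 cells/well. After 24 h, medium with or without agent was added (stocks in DMSO or water). Growth inhibition was read by MTT at 540 nm after 72 h continuous exposure. Values are means (SEM) of 3–6 experiments.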

The subject of assay [2] is HT-29. Description: Cytotoxicity against human HT29 cells at 100 uM after 72 hrs by MTT assay. To be noted: HT-29, 72 h. The gist of the method: (§2)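 Log-phase cells in DMEM with 10% FBS (37 °C, 5% CO2) were plated in duplicate at 2500–4000 cells/well. Agent was added 24 h later at a fixed final concentration of 100 µM and left for 72 h continuous exposure. Read-out was MTT absorbance at 540 nm, expressed as percent growth inhibition, where 100% means total growth inhibition.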

Assay [3] has as its system SW480. Description: Cytotoxicity against human SW480 cells after 72 hrs by MTT assay. To be noted: SW480, 72 h. In short, it runs like this:
as §1

Assay [4] deals with SW480. Description: Cytotoxicity against human SW480 cells at 100 uM after 72 hrs by MTT assay. As to conditions: SW480, 72 h. In short, it runs like this: as §2
Assay [5] deals with MCF7. Description: Cytotoxicity against human MCF7 cells after 72 hrs by MTT assay. As to conditions: MCF7, 72 h. The gist of the method:
as §1

For assay [6], the system named is MCF7. The assay is described as follows: Cytotoxicity against human MCF7 cells at 100 uM after 72 hrs by MTT assay. To be noted: MCF7, 72 h. In short, it runs like this:
as §2

Assay [7] has as its system A2780. The assay is described as follows: Cytotoxicity against human A2780 cells after 72 hrs by MTT assay. As to conditions: A2780, 72 h. In short, it runs like this: as §1
The subject of assay [8] is A2780. Description: Cytotoxicity against human A2780 cells at 100 uM after 72 hrs by MTT assay. As to conditions: A2780, 72 h. In short, it runs like this: as §2
For assay [9], the system named is NCI-H460. The assay is described as follows: Cytotoxicity against human H460 cells after 72 hrs by MTT assay. As to conditions: NCI-H460, 72 h. In short, it runs like this: as §1
Assay [10] concerns NCI-H460. The assay is described as follows: Cytotoxicity against human H460 cells at 100 uM after 72 hrs by MTT assay. As to conditions: NCI-H460, 72 h. In short, it runs like this: as §2
Assay [11] deals with A-431. Description: Cytotoxicity against human A431 cells after 72 hrs by MTT assay. As to conditions: A-431, 72 h. The gist of the method:
as §1

In assay [12] the test system is A-431. Description: Cytotoxicity against human A431 cells at 100 uM after 72 hrs by MTT assay. To be noted: A-431, 72 h. The gist of the method: as §2
Assay [13] deals with DU-145. The assay is described as follows: Cytotoxicity against human DU145 cells after 72 hrs by MTT assay. As to conditions: DU-145, 72 h. The gist of the method:
as §1

Assay [14] concerns DU-145. Description: Cytotoxicity against human DU145 cells at 100 uM after 72 hrs by MTT assay. As to conditions: DU-145, 72 h. The gist of the method: as §2
Assay [15] can be described thus: Cytotoxicity against human BE2C cells at 100 uM after 72 hrs by MTT assay. As to conditions: BE(2)-C. The gist of the method: as §2
A short description of assay [16]: Cytotoxicity against human SJG2 cells after 72 hrs by MTT assay. As to conditions: SJ-G2, 72 h. In short, it runs like this:
as §1

Assay [17] is described as follows: Cytotoxicity against human SJG2 cells at 100 uM after 72 hrs by MTT assay. To be noted: SJ-G2, 72 h. The gist of the method: as §2
The nature of assay [18]: Cytotoxicity against human BE2C cells after 72 hrs by MTT assay. As to conditions: BE(2)-C. In short, it runs like this:
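Cells cultured in DMEM with 10% FBS, bicarbonate, penicillin, streptomycin and 4 mM glutamine at 37 °C, 5% CO2. Log-phase cells plated in duplicate at 2500–4000/well; test agent (DMSO stock) added 24 h later. After 72 h continuous exposure, MTT read at 540 nm; means of 3–6 experiments.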

`O=C1[C@@H]2[C@H](C(=O)N1CC(O)CO)[C@@H]1CC[C@H]2O1` (stereo not given in full): the GI50 in the assay on HT-29 [1] was more than 100 µM; in the assay with SW480 [3], 62 µM; in the assay on MCF7 [5], 46 µM; with A2780 [7], 59 µM; in the assay with NCI-H460 [9], more than 100 µM; in the assay with A-431 [11] it was more than 100 µM. The GI50 (with DU-145 [13]; in [16]) was more than 100 µM in each case. Besides, the inhibition at 100 µM was 39% in the assay with HT-29 [2]; 69% in the assay with SW480 [4]; more than 100% in the assay with MCF7 [6]; more than 100% in the assay on A2780 [8]; 32% in the assay with NCI-H460 [10]; 60% in the assay with A-431 [12]. The results for the inhibition at 100 µM (in the assay on DU-145 [14]; in assay [15]; in assay [17]) were 67%, 73% and 27%, respectively.
For `C[C@@]12C(=O)OC(=O)[C@]1(C)[C@H]1CC[C@@H]2O1` [CANTHARIDIN], the GI50 turned out to be 3.2 µM in the assay with HT-29 [1]; 4.5 µM with SW480 [3]; 7.5 µM in the assay on MCF7 [5]; 4.4 µM in the assay with A2780 [7]; 3.3 µM with NCI-H460 [9]; 2.9 µM in the assay with A-431 [11]. Also, the GI50 in the assay with DU-145 [13] came out at 2.1 µM; in assay [18], 3.7 µM; in assay [16] it was 1.7 µM.
In the case of `O=C1OC(=O)C2C3CCC(O3)C12` (stereo not given) [DEMETHYL-CANTHARIDIN], the GI50 came to 57 µM with HT-29 [1]; 44 µM in the assay with SW480 [3]; 68 µM in the assay on MCF7 [5]; 38 µM in the assay on A2780 [7]; 45 µM with NCI-H460 [9]; 31 µM with A-431 [11]. Further, the values for the GI50 (in the assay with DU-145 [13]; in assay [18]; in assay [16]) were 28 µM, 43 µM and 23 µM, respectively.
